Source: ChEMBL document CHEMBL1157468, “Design, synthesis, and testing of non-nephrotoxic desazadesferrithiocin polyether analogues” (J Med Chem, 2008)

How the values were obtained:
Heart [1] = test: Biodistribution in Sprague-Dawley rat heart assessed per gram tissue wet weight at 300 umol/kg, po after 2 hrs; assay type: ADME, organism-based; details: in vivo
Procedure, shortened: (§1)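 Male Sprague–Dawley rats (250–350 g) got one 300 µmol/kg dose, po or sc. Vehicle was water or the monosodium salt (free acid plus 1 equiv NaOH). Three rats per time point were euthanized by CO2 at 1, 2 or 4 h. Plasma came from citrated cardiac blood; liver, kidney, heart and pancreas were removed. Drug levels were measured by HPLC with UV detection at 310 nm against linear calibration curves (detection limit 0.25 µM).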

Pancreas [2] = test: Biodistribution in Sprague-Dawley rat pancreas assessed per gram tissue wet weight at 300 umol/kg, po after 2 hrs; assay type: ADME, organism-based; details: in vivo; procedure, shortened: as §1
Rattus norvegicus [3] = test: Iron-clearing efficiency in non-iron-overloaded Sprague-Dawley rat at 300 umol/kg, po after 24 hrs relative to control; assay type: functional
Procedure, shortened: (§2)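 Male Sprague–Dawley rats (400–450 g), not iron-loaded and bile duct-cannulated, got one dose of 50, 150 or 300 µmol/kg po, or 300 µmol/kg sc. Vehicle was water or the monosodium salt. Bile was collected every 3 h for 24 h and urine at 24 h. Iron was measured by atomic absorption. Efficiency was treated minus control iron excretion, divided by theoretical output (2:1 ligand:iron), as a percent; mean ± SEM.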

Liver [4] = test: Biodistribution in Sprague-Dawley rat liver assessed per gram tissue wet weight at 300 umol/kg, po after 4 hrs; assay type: ADME, organism-based; details: in vivo; procedure, shortened: as §1
Plasma [5] = test: Biodistribution in Sprague-Dawley rat plasma at 300 umol/kg, sc after 2 hrs; assay type: ADME, organism-based; details: in vivo
Heart [6] = test: Biodistribution in Sprague-Dawley rat heart assessed per gram tissue wet weight at 300 umol/kg, po after 1 hr; assay type: ADME, organism-based; details: in vivo; procedure, shortened: as §1
Liver [7] = test: Biodistribution in Sprague-Dawley rat liver assessed per gram tissue wet weight at 300 umol/kg, sc after 4 hrs; assay type: ADME, organism-based; details: in vivo
Pancreas [8] = test: Biodistribution in Sprague-Dawley rat pancreas assessed per gram tissue wet weight at 300 umol/kg, sc after 1 hr; assay type: ADME, organism-based; details: in vivo
Kidney [9] = test: Biodistribution in Sprague-Dawley rat kidney assessed per gram tissue wet weight at 300 umol/kg, sc after 1 hr; assay type: ADME, organism-based; details: in vivo
Heart [10] = test: Biodistribution in Sprague-Dawley rat heart assessed per gram tissue wet weight at 300 umol/kg, sc after 2 hrs; assay type: ADME, organism-based; details: in vivo
Pancreas [11] = test: Biodistribution in Sprague-Dawley rat pancreas assessed per gram tissue wet weight at 300 umol/kg, sc after 4 hrs; assay type: ADME, organism-based; details: in vivo
Rattus norvegicus [12] = test: Iron-clearing efficiency in non-iron-overloaded Sprague-Dawley rat at 150 umol/kg, po after 24 hrs relative to control; assay type: functional; procedure, shortened: as §2
Pancreas [13] = test: Biodistribution in Sprague-Dawley rat pancreas assessed per gram tissue wet weight at 300 umol/kg, po after 1 hr; assay type: ADME, organism-based; details: in vivo; procedure, shortened: as §1
Sapajus apella [14] = test: Iron-clearing efficiency in iron-overloaded Cebus apella at 150 umol/kg, sc after 2 days relative to control; assay type: functional
Procedure, shortened: (§3)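 Monkeys (Cebus apella, 3.5–4 kg) were iron-loaded to about 500 mg Fe/kg with iv iron dextran and rested at least 60 days. They then got one 150 µmol/kg dose, po or sc. Feces and urine were collected every 24 h from 4 days before to 5 days after dosing, and iron was measured by flame atomic absorption. Efficiency was the 2-day post-drug iron minus the 4-day pre-drug baseline, divided by theoretical output (2:1 ligand:iron); mean ± SEM.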

Heart [15] = test: Biodistribution in Sprague-Dawley rat heart assessed per gram tissue wet weight at 300 umol/kg, sc after 1 hr; assay type: ADME, organism-based; details: in vivo
Kidney [16] = test: Biodistribution in Sprague-Dawley rat kidney assessed per gram tissue wet weight at 300 umol/kg, sc after 4 hrs; assay type: ADME, organism-based; details: in vivo
Heart [17] = test: Biodistribution in Sprague-Dawley rat heart assessed per gram tissue wet weight at 300 umol/kg, po after 4 hrs; assay type: ADME, organism-based; details: in vivo; procedure, shortened: as §1
Plasma [18] = test: Biodistribution in Sprague-Dawley rat plasma at 300 umol/kg, po after 1 hr; assay type: ADME, organism-based; details: in vivo; procedure, shortened: as §1
Rattus norvegicus [19] = test: Toxicity in iron-overloaded Sprague-Dawley rat assessed as survival at 119 umol/kg/day, po after 30 days by non-renal perfusion protocol; assay type: organism-based; details: in vivo, 720 h
Liver [20] = test: Biodistribution in Sprague-Dawley rat liver assessed per gram tissue wet weight at 300 umol/kg, sc after 1 hr; assay type: ADME, organism-based; details: in vivo
Sapajus apella [21] = test: Iron-clearing efficiency in iron-overloaded Cebus apella at 150 umol/kg, po after 2 days relative to control; assay type: functional; procedure, shortened: as §3
Pancreas [22] = test: Biodistribution in Sprague-Dawley rat pancreas assessed per gram tissue wet weight at 300 umol/kg, sc after 2 hrs; assay type: ADME, organism-based; details: in vivo
Liver [23] = test: Biodistribution in Sprague-Dawley rat liver assessed per gram tissue wet weight at 300 umol/kg, po after 1 hr; assay type: ADME, organism-based; details: in vivo; procedure, shortened: as §1
Rattus norvegicus [24] = test: Iron-clearing efficiency in non-iron-overloaded Sprague-Dawley rat at 300 umol/kg, sc after 24 hrs relative to control; assay type: functional; procedure, shortened: as §2
Liver [25] = test: Biodistribution in Sprague-Dawley rat liver assessed per gram tissue wet weight at 300 umol/kg, po after 2 hrs; assay type: ADME, organism-based; details: in vivo; procedure, shortened: as §1
Plasma [26] = test: Biodistribution in Sprague-Dawley rat plasma at 300 umol/kg, po after 2 hrs; assay type: ADME, organism-based; details: in vivo; procedure, shortened: as §1
Kidney [27] = test: Biodistribution in Sprague-Dawley rat kidney assessed per gram tissue wet weight at 300 umol/kg, sc after 2 hrs; assay type: ADME, organism-based; details: in vivo
Rattus norvegicus [28] = test: Iron-clearing efficiency in non-iron-overloaded Sprague-Dawley rat bile assessed as iron excretion at 150 umol/kg, po; assay type: functional; procedure, shortened: as §2
Kidney [29] = test: Biodistribution in Sprague-Dawley rat kidney assessed per gram tissue wet weight at 300 umol/kg, po after 1 hr; assay type: ADME, organism-based; details: in vivo; procedure, shortened: as §1
Plasma [30] = test: Biodistribution in Sprague-Dawley rat plasma at 300 umol/kg, po after 4 hrs; assay type: ADME, organism-based; details: in vivo; procedure, shortened: as §1
Plasma [31] = test: Biodistribution in Sprague-Dawley rat plasma at 300 umol/kg, sc after 1 hr; assay type: ADME, organism-based; details: in vivo
Rattus norvegicus [32] = test: Nephrotoxicity in Sprague-Dawley rat assessed as heavy vacuolized renal tubules at […] for 7 days by renal perfusion studies; assay type: toxicity, organism-based; details: in vivo, 168 h, in the assay text read “237 umol/kg” for “273 umol/kg”
Procedure, shortened: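 Male Sprague–Dawley rats (200–250 g), fasted overnight, got 237 µmol/kg/dose po twice daily (474 µmol/kg/day) for 7 days and were fed about 3 h post-drug. Untreated age-matched rats were controls. One day post-drug, under pentobarbital, kidneys were perfusion-fixed with glutaraldehyde in Tyrode's buffer and embedded in TAAB. 500 nm sections were stained with toluidine blue and examined by light microscopy at 400×.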

Kidney [33] = test: Biodistribution in Sprague-Dawley rat kidney assessed per gram tissue wet weight at 300 umol/kg, po after 4 hrs; assay type: ADME, organism-based; details: in vivo; procedure, shortened: as §1
Liver [34] = test: Biodistribution in Sprague-Dawley rat liver assessed per gram tissue wet weight at 300 umol/kg, sc after 2 hrs; assay type: ADME, organism-based; details: in vivo
Rattus norvegicus [35] = test: Iron-clearing efficiency in non-iron-overloaded Sprague-Dawley rat bile assessed as iron excretion at 300 umol/kg, po; assay type: functional; procedure, shortened: as §2
Kidney [36] = test: Biodistribution in Sprague-Dawley rat kidney assessed per gram tissue wet weight at 300 umol/kg, po after 2 hrs; assay type: ADME, organism-based; details: in vivo; procedure, shortened: as §1
Plasma [37] = test: Biodistribution in Sprague-Dawley rat plasma at 300 umol/kg, sc after 4 hrs; assay type: ADME, organism-based; details: in vivo

`C[C@]1(C(=O)O)CSC(c2ccc(O)cc2O)=N1` [DEFERITRIN] was tested, and the Drug uptake (Heart [1]) was 5 nmol/g, the Drug uptake (Pancreas [2]) was 9 nmol/g and the Activity (Rattus norvegicus [3]) was 1.1%. It also gave a Drug uptake (Liver [4]) of 44 nmol/g, a Drug uptake (Plasma [5]) of 13 nmol/g and a Drug uptake (Heart [6]) of 8 nmol/g. It also gave a Drug uptake (Liver [7]) of 25 nmol/g, a Drug uptake (Pancreas [8]) of 28 nmol/g and a Drug uptake (Kidney [9]) of 179 nmol/g. For the same compound, the Drug uptake (Heart [10]) was 5 nmol/g, the Drug uptake (Pancreas [11]) was 6 nmol/g and the Activity (Rattus norvegicus [12]) was 1.5%. For the same compound, the Drug uptake (Pancreas [13]) was 13 nmol/g, the Activity (Sapajus apella [14]) was 15.9% and the Drug uptake (Heart [15]) was 13 nmol/g. The Drug uptake (Kidney [16]) was 27 nmol/g, the Drug uptake (Heart [17]) was 3 nmol/g and the Drug uptake (Plasma [18]) was 31 nmol/g. For the same compound, the Activity (Rattus norvegicus [19]) was “Non-toxic”, the Drug uptake (Liver [20]) was 80 nmol/g and the Activity (Sapajus apella [21]) was 16.8%. It also gave a Drug uptake (Pancreas [22]) of 6 nmol/g, a Drug uptake (Liver [23]) of 131 nmol/g and an Activity (Rattus norvegicus [24]) of 1.1%. The Drug uptake (Liver [25]) was 73 nmol/g, the Drug uptake (Plasma [26]) was 8 nmol/g and the Drug uptake (Kidney [27]) was 97 nmol/g. The Activity (Rattus norvegicus [28]) was >98%, the Drug uptake (Kidney [29]) was 208 nmol/g and the Drug uptake (Plasma [30]) was 5 nmol/g. The Drug uptake (Plasma [31]) was 34 nmol/g, the Activity (Rattus norvegicus [32]) was “Toxic” and the Drug uptake (Kidney [33]) was 61 nmol/g. The Drug uptake (Liver [34]) was 48 nmol/g, the Activity (Rattus norvegicus [35]) was >98% and the Drug uptake (Kidney [36]) was 100 nmol/g. The Drug uptake (Plasma [37]) was 2 nmol/g.
